Experimental data reported in ChEMBL document CHEMBL1144885 (J Med Chem, 2003).

Columns and labels:
Histamine H4 receptor [1] = target: T1, Histamine H4 receptor (Homo sapiens, UniProt Q9H3N8); experiment: Inhibitory activity measured by [3H]histamine binding to membranes of SK-N-MC cells expressing the human Histamine H4 receptor
Histamine H3 receptor [2] = target: T2, Histamine H3 receptor (Homo sapiens, UniProt Q9Y5N1); experiment: Inhibitory activity measured by [3H]- N alpha- methyl-histamine binding to membranes of SK-N-MC cells expressing the human Histamine H3 receptor; format: cell membranes
Histamine H4 receptor [3] = target: T1, Histamine H4 receptor; experiment: Inhibitory activity determined by the inhibition of cAMP- stimulated beta-galactosidase transcription in SK-N-MC cells expressing the human Histamine H4 receptor; format: cell-based
Method in brief: (§1)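 SK-N-MC cells stably carrying human H4 receptor and a CRE-driven β-galactosidase reporter gene, grown overnight, then exposed 6 h at 37 °C to 1 μM forskolin plus ligand. Mean ± SEM, at least three independent experiments.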

Histamine H3 receptor [4] = target: T2, Histamine H3 receptor; experiment: Inhibitory activity determined by the inhibition of cAMP- stimulated beta-galactosidase transcription in SK-N-MC cells expressing the human Histamine H3 receptor; format: cell-based
Histamine H4 receptor [5] = target: T1, Histamine H4 receptor; experiment: Intrinsic activity for Histamine H4 receptor
Method in brief: as §1, with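 “ligand. Medium removed; cells held overnight at 4 °C in pH 8 phosphate buffer containing Triton and 4 mM ONPG; absorbance read at 405 nm.” for “ligand.”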

T2 sequence (Q9Y5N1 whole entry): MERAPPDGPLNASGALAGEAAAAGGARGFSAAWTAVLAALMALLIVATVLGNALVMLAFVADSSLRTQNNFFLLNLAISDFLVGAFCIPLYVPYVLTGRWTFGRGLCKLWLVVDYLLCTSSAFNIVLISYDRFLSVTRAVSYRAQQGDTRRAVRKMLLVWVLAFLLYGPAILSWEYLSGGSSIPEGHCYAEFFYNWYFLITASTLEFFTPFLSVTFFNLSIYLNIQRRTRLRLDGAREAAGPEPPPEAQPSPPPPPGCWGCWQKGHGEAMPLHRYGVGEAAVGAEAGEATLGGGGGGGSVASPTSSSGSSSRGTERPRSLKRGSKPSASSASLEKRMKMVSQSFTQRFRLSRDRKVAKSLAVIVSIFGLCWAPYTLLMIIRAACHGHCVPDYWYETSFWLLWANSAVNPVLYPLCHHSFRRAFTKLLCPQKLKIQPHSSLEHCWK
T1 sequence (Q9H3N8 whole entry): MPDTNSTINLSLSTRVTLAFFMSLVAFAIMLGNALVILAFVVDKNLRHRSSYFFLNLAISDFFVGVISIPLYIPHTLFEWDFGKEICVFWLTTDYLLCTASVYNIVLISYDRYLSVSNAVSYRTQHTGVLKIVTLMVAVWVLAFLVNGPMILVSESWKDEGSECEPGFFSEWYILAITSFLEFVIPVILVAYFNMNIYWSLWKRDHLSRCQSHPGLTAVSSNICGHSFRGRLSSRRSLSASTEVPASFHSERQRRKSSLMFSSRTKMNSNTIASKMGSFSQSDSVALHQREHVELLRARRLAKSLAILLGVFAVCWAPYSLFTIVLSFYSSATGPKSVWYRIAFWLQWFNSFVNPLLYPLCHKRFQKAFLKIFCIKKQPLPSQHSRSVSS

SMILES | Ki (Histamine H4 receptor [1]) [nM] | Ki (Histamine H3 receptor [2]) [nM] | EC50 (Histamine H4 receptor [3]) [nM] | EC50 (Histamine H3 receptor [4]) [nM] | Intrinsic activity (Histamine H4 receptor [5])
NCCCCCCc1cnc[nH]1 | 759 | 10 | > 10000 | 33.1 | –
NCC1CC1c1c[nH]cn1 (centres undefined) | 112 | 35.5 | 1100 | 19.5 | 0.56
c1nc(C[C@H]2CCNC2)c[nH]1 | 37.2 | 5.25 | 417 | 2.09 | 0.85
c1nc(CC2CCCNC2)c[nH]1 (centres undefined) | 617 | 67.6 | 3980 | 49 | 0.64
c1nc(CC2CCCCN2)c[nH]1 (centres undefined) | 8910 | – | > 10000 | 794 | –
C1=C(c2c[nH]cn2)CCNC1 | 263000 | 4270 | > 10000 | 1510 | –
c1nc(CC2CCNCC2)c[nH]1 [IMMEPIP] | – | 0.479 | 56.2 | 0.132 | 0.73
c1nc(CCCC2CCCCN2)c[nH]1 (centres undefined) | 575 | 93.3 | > 10000 | 324 | –
c1nc(CCC2CCCCN2)c[nH]1 (centres undefined) | 4470 | – | > 10000 | > 10000 | –
C=C(c1c[nH]cn1)C1CCNCC1 | 2820 | 3.98 | > 10000 | 2.34 | –
NCCCCCc1c[nH]cn1 [IMPENTAMINE] | 372 | – | > 10000 | 2.34 | –
NCCCc1c[nH]cn1 [HOMOHISTAMINE] | – | 49 | 214 | 42.7 | 0.82
NCCCCc1c[nH]cn1 [IMBUTAMINE] | – | 4.07 | 89.1 | 7.41 | 0.96
O=C(c1c[nH]cn1)C1CCNCC1 | 479000 | – | > 10000 | 2750 | –
c1nc(CCC2CCNCC2)c[nH]1 | 372 | 20 | > 10000 | 13.2 | –
C[C@@H](N)Cc1c[nH]cn1 | – | – | 1120 | – | 1.04
c1nc(C2CCNCC2)c[nH]1 | 2190 | 871 | > 10000 | 1820 | –
c1nc(CCCC2CCCNC2)c[nH]1 (centres undefined) | 389 | – | > 10000 | – | –
c1nc(C[C@@H]2CCNC2)c[nH]1 | 141 | 1.41 | 1020 | 0.389 | 0.8
c1ncc(CCCC2CCNCC2)[nH]1 | 617 | 4.47 | > 10000 | 8.32 | –
c1nc(CC2CCNC2)c[nH]1 (centres undefined) | 51.3 | 3.63 | 741 | 1.32 | 0.83
N[C@@H]1C[C@H]1c1cnc[nH]1 [VUF-5296] | 3800 | 67.6 | > 10000 | 57.5 | –
C(=C1CCNCC1)c1c[nH]cn1 | 1740 | 5.89 | > 10000 | 3.16 | –
c1nc(CCC2CCCNC2)c[nH]1 (centres undefined) | 324 | 182 | 2040 | 513 | 0.48
N[C@H]1C[C@@H]1c1c[nH]cn1 [VUF-5297] | 1100 | 9.33 | 7080 | 5.89 | 0.61
